Measurements reported in the array DNA melting data of Ke et al. (doi:10.1101/2024.01.08.574731).

Tests used:
[1] = folding enthalpy; higher = less favourable; fluorescence melt of hairpins on a sequencing array, two-state fit; settings: sodium 0.088 M
Procedure, shortened: (§1)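 In 50 mM Na-HEPES pH 8.0 containing 25 mM NaCl, hairpins from the library on a sequenced MiSeq flow cell were imaged for Cy3 fluorescence at 2.5 °C steps up to 60 °C, with Cy3 and quencher oligos annealed. After normalisation to pre-quench Cy3 and to control constructs, two-state fits with bootstrapping gave melting temperature and folding enthalpy. Four replicates were combined by inverse-variance weighting, and fitted temperatures were shifted up by 9.35 °C to match UV melts.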

[2] = melting temperature; fluorescence melt of hairpins on a sequencing array, two-state fit, raised by 9.35 °C to match UV melts; settings: sodium 0.088 M
Procedure, shortened: as §1

GGAGTGGGAAACCGCTTC (.((.((....)).)).)
folding enthalpy [1]: -25.7 kcal/mol
Tm [2]: 38 °C

GGTAGCGAAAGCTAACC ((((((....))).)))
folding enthalpy [1]: -18.7 kcal/mol
Tm [2]: 53.8 °C

GGTAGAGGAAACTTTACC ((((.((....)).))))
folding enthalpy [1]: -24.9 kcal/mol
Tm [2]: 34 °C

GTTGCACCGAAAGGTAAC (((..(((....))))))
folding enthalpy [1]: -14.4 kcal/mol
Tm [2]: 30.4 °C

GAGGTCCGAAAGGAGCTC (((.(((....))).)))
folding enthalpy [1]: -35.5 kcal/mol
Tm [2]: 69.3 °C

GCAATCGGAAACGATTAC (.(((((....))))).)
folding enthalpy [1]: -16.1 kcal/mol
Tm [2]: 38 °C

GACCAACCGAAAGGTGTC (((..(((....))))))
folding enthalpy [1]: -13 kcal/mol
Tm [2]: 35.5 °C

TATCGGAAACGATA (((((....)))))
folding enthalpy [1]: -17.8 kcal/mol
Tm [2]: 43 °C

GACGACGGAAACGTCACC (..((((....))))..)
folding enthalpy [1]: -11.5 kcal/mol
Tm [2]: 35.4 °C

GCGTGGCTACGC ((((....))))
folding enthalpy [1]: -23.4 kcal/mol
Tm [2]: 58.5 °C

GACCGCGAAAGCGGCGTC ((((((....)))..)))
folding enthalpy [1]: -9.59 kcal/mol
Tm [2]: 51.3 °C

GGGTTCGAAAGAAGTCCC ((((((....)))..)))
folding enthalpy [1]: -20.2 kcal/mol
Tm [2]: 32.7 °C

GCACAGCGAAAGCCTTGC (((..((....))..)))
folding enthalpy [1]: -8.82 kcal/mol
Tm [2]: 39 °C

GTAGTTCGAAAGAAGTAC (((.(((....))).)))
folding enthalpy [1]: -25 kcal/mol
Tm [2]: 46 °C

GCAACCGAAAGGTTCTGC ((((((....)))..)))
folding enthalpy [1]: -14.9 kcal/mol
Tm [2]: 41.8 °C

GATCCAGTCCTGGATC ((((((....))))))
folding enthalpy [1]: -44.6 kcal/mol
Tm [2]: 56.5 °C

GCCCAGCGAAAGCTCGGC (((.(((....))).)))
folding enthalpy [1]: -40.4 kcal/mol
Tm [2]: 51.3 °C

GATCGAAGTTTCGATC ((((((....))))))
folding enthalpy [1]: -44.8 kcal/mol
Tm [2]: 53.5 °C

GGACTCCGAAAGGACTCC (((.(((....))).)))
folding enthalpy [1]: -21.1 kcal/mol
Tm [2]: 39.2 °C

GCTCCTGGAAACGGGAGC (((((.(....).)))))
folding enthalpy [1]: -41.1 kcal/mol
Tm [2]: 59.5 °C

CTAGTGAAAACTAG (((((....)))))
folding enthalpy [1]: -15 kcal/mol
Tm [2]: 42.4 °C

GATGCCGAAAGGCGAATC ((((((....)))..)))
folding enthalpy [1]: -9.65 kcal/mol
Tm [2]: 36.9 °C

GATCTCTACCGAGATC ((((((....))))))
folding enthalpy [1]: -37.1 kcal/mol
Tm [2]: 51.7 °C

GCCCAGCGAAAGCGTGGC (((..((....))..)))
folding enthalpy [1]: -23 kcal/mol
Tm [2]: 62.4 °C

CCGAGGAAACTCGG (((((....)))))
folding enthalpy [1]: -23.9 kcal/mol
Tm [2]: 55.9 °C

GATTCGGGAAACCAAATC ((((.((....)).))))
folding enthalpy [1]: -22.3 kcal/mol
Tm [2]: 30.1 °C

GAAATTGGAAACAATTCC (.(((((....))))).)
folding enthalpy [1]: -22.9 kcal/mol
Tm [2]: 30.5 °C

GCGTAAGGACGC ((((....))))
folding enthalpy [1]: -19.7 kcal/mol
Tm [2]: 49.3 °C

GCAGCGGGAAACCGTTGC (((.(((....))).)))
folding enthalpy [1]: -39.4 kcal/mol
Tm [2]: 57.9 °C

GCGTTCGACGC ((((...))))
folding enthalpy [1]: -23.7 kcal/mol
Tm [2]: 53.8 °C

GATCATTGGCATGATC ((((((....))))))
folding enthalpy [1]: -30.3 kcal/mol
Tm [2]: 45.5 °C

GTGGTCGAAAGACTACAC ((((((....)))..)))
folding enthalpy [1]: -15.7 kcal/mol
Tm [2]: 48.2 °C

GTAACCGCGAAAGCGTAC (((..(((....))))))
folding enthalpy [1]: -8.01 kcal/mol
Tm [2]: 28.4 °C

GTCGGCGAAAGCCCAGAC ((((((....)))..)))
folding enthalpy [1]: -13.5 kcal/mol
Tm [2]: 42.7 °C

GATCTCGCAGGAGATC ((((((....))))))
folding enthalpy [1]: -50.6 kcal/mol
Tm [2]: 57.5 °C

GATCGAAGCCTCGATC ((((((....))))))
folding enthalpy [1]: -33 kcal/mol
Tm [2]: 50.9 °C

GTGGCTGGAAACAACCAC ((((.((....)).))))
folding enthalpy [1]: -34.4 kcal/mol
Tm [2]: 45.8 °C

GGCCTCGAAAGAGCGGCC ((((((....)))..)))
folding enthalpy [1]: -29.1 kcal/mol
Tm [2]: 51.8 °C

GATCGAGGATCGATC ((((((...))))))
folding enthalpy [1]: -35.4 kcal/mol
Tm [2]: 59.6 °C

GAAGGGCCGAAAGGCTTC (((..(((....))))))
folding enthalpy [1]: -7.08 kcal/mol
Tm [2]: 23 °C

GACGCCGAAAGGCCGTC ((((((....))).)))
folding enthalpy [1]: -18.7 kcal/mol
Tm [2]: 61.4 °C

GGATTGGGAAACCAGTCC (((.(((....))).)))
folding enthalpy [1]: -31.1 kcal/mol
Tm [2]: 46.9 °C

GGCGCGGGAAACCGCACC ((.((((....)))).))
folding enthalpy [1]: -22.4 kcal/mol
Tm [2]: 61.7 °C

GCGCCCGAAAGGGAACGC ((((((....)))..)))
folding enthalpy [1]: -33.4 kcal/mol
Tm [2]: 54.7 °C

GGCTGCACGAAAGTGGCC (((..(((....))))))
folding enthalpy [1]: -20 kcal/mol
Tm [2]: 49 °C

GATCGCTAAGGCGATC ((((((....))))))
folding enthalpy [1]: -39.2 kcal/mol
Tm [2]: 67.8 °C

GAGGCCGAAAGGCACTC ((((((....))).)))
folding enthalpy [1]: -14.5 kcal/mol
Tm [2]: 54.1 °C

GATCTTACCTAAGATC ((((((....))))))
folding enthalpy [1]: -40.2 kcal/mol
Tm [2]: 45 °C

GATCATCGCTATGATC ((((((....))))))
folding enthalpy [1]: -38.8 kcal/mol
Tm [2]: 47.2 °C

GCCGAACGAAAGTTAGGC (((.(((....))).)))
folding enthalpy [1]: -36.2 kcal/mol
Tm [2]: 60.9 °C

GATCTTTATGAAGATC ((((((....))))))
folding enthalpy [1]: -36.5 kcal/mol
Tm [2]: 44.9 °C

GTCCACGAAAGTGCTGAC ((((((....)))..)))
folding enthalpy [1]: -14.7 kcal/mol
Tm [2]: 33.9 °C

GATCGGAAGTCCGATC ((((((....))))))
folding enthalpy [1]: -38.9 kcal/mol
Tm [2]: 55.2 °C

GATCGGCACTCCGATC ((((((....))))))
folding enthalpy [1]: -40.5 kcal/mol
Tm [2]: 57.1 °C

GATCGGACACCCGATC ((((((....))))))
folding enthalpy [1]: -41.5 kcal/mol
Tm [2]: 54.7 °C

CGTCCGGAAACGGGACG ((((((....))).)))
folding enthalpy [1]: -30.4 kcal/mol
Tm [2]: 55.8 °C

GCTTCCCGAAAGGGGAGC (((.(((....))).)))
folding enthalpy [1]: -46 kcal/mol
Tm [2]: 65.5 °C

ACACAGAAATGTGT (((((....)))))
folding enthalpy [1]: -14.7 kcal/mol
Tm [2]: 45.9 °C

GCGAACGAAAGTTAACGC ((((((....)))..)))
folding enthalpy [1]: -20.6 kcal/mol
Tm [2]: 44.6 °C

GTTAAGGGAAACCTTAAC (((((((....)))))))
folding enthalpy [1]: -39.2 kcal/mol
Tm [2]: 50.5 °C

GCAGTCACGAAAGTGTGC (((..(((....))))))
folding enthalpy [1]: -19.5 kcal/mol
Tm [2]: 38 °C

TGTGTGAAAACACA (((((....)))))
folding enthalpy [1]: -20 kcal/mol
Tm [2]: 49 °C

GACGTGCGAAAGCAAGTC (((.(((....))).)))
folding enthalpy [1]: -31.5 kcal/mol
Tm [2]: 60.5 °C

GGCAACGAAAGTTCGGCC ((((((....)))..)))
folding enthalpy [1]: -25.2 kcal/mol
Tm [2]: 44.4 °C

GAACCCGAAAGGGGGTTC ((((((....)))..)))
folding enthalpy [1]: -25.3 kcal/mol
Tm [2]: 56 °C

GGGCTCGGAAACGAGTCC ((.((((....)))).))
folding enthalpy [1]: -41 kcal/mol
Tm [2]: 65.2 °C

GCATTGCGAAAGCTATGC ((((.((....)).))))
folding enthalpy [1]: -38.9 kcal/mol
Tm [2]: 62.5 °C

GATCCACCGTTGGATC ((((((....))))))
folding enthalpy [1]: -36.5 kcal/mol
Tm [2]: 49.7 °C

GATTGTGGAAACGCAATC (((((.(....).)))))
folding enthalpy [1]: -35.5 kcal/mol
Tm [2]: 47.2 °C

GAGGCCCCGAAAGGGCTC (((..(((....))))))
folding enthalpy [1]: -14.1 kcal/mol
Tm [2]: 50.7 °C

GTAACGGGAAACCGTTAC (((((((....)))))))
folding enthalpy [1]: -49.6 kcal/mol
Tm [2]: 60.5 °C

GATCGAACGATCGATC ((((((....))))))
folding enthalpy [1]: -18.9 kcal/mol
Tm [2]: 52.8 °C

GTGATCGAAAGATCCCAC ((((((....)))..)))
folding enthalpy [1]: -10.7 kcal/mol
Tm [2]: 32.4 °C

GTCGGGTCGAAAGACGAC (((..(((....))))))
folding enthalpy [1]: -19.8 kcal/mol
Tm [2]: 47.4 °C

GGCCAGCCGAAAGGCGCC (((..(((....))))))
folding enthalpy [1]: -13.4 kcal/mol
Tm [2]: 55.1 °C

GGCTACCGAAAGGTTGCC (((.(((....))).)))
folding enthalpy [1]: -35.5 kcal/mol
Tm [2]: 63 °C

GTCTGTGGAAACACGGAC (((.(((....))).)))
folding enthalpy [1]: -34.9 kcal/mol
Tm [2]: 53 °C

GGACCCGAAAGGGTGTCC ((((((....)))..)))
folding enthalpy [1]: -14 kcal/mol
Tm [2]: 47.1 °C

GCACTCGAAAGAGGATGC ((((((....)))..)))
folding enthalpy [1]: -22.4 kcal/mol
Tm [2]: 40.1 °C

GATCACCTAGTGATC ((((((...))))))
folding enthalpy [1]: -34.8 kcal/mol
Tm [2]: 58.2 °C

GAGTCAGGAAACCGACTC (((((.(....).)))))
folding enthalpy [1]: -36.8 kcal/mol
Tm [2]: 46.6 °C

GATCAACTATTGATC ((((((...))))))
folding enthalpy [1]: -30.4 kcal/mol
Tm [2]: 41 °C

GGAGTCGAAAGACAGTCC ((((((....)))..)))
folding enthalpy [1]: -14.3 kcal/mol
Tm [2]: 31.5 °C

GTCTCCCGAAAGGGGAC (((.(((....))))))
folding enthalpy [1]: -31.4 kcal/mol
Tm [2]: 54.8 °C

CTTCCGAAAGGAAG (((((....)))))
folding enthalpy [1]: -21.3 kcal/mol
Tm [2]: 55.8 °C

GATCGTGATGACGATC ((((((....))))))
folding enthalpy [1]: -37.8 kcal/mol
Tm [2]: 54.4 °C

GGCGCAGCGAAAGCTGCC (((..(((....))))))
folding enthalpy [1]: -6.91 kcal/mol
Tm [2]: 52.6 °C

GGCAATCCGAAAGGAGCC (((..(((....))))))
folding enthalpy [1]: -23.4 kcal/mol
Tm [2]: 46.9 °C

GGATAGCCGAAAGGCTCC (((..(((....))))))
folding enthalpy [1]: -9.11 kcal/mol
Tm [2]: 38.1 °C

GGATGTGGAAACGCATTC (.(((.(....).))).)
folding enthalpy [1]: -22.9 kcal/mol
Tm [2]: 33.9 °C

GCATATCGAAAGATCTGC (((.(((....))).)))
folding enthalpy [1]: -31.2 kcal/mol
Tm [2]: 43.9 °C

GGTCTCCGAAAGGAAACC (((.(((....))).)))
folding enthalpy [1]: -29.2 kcal/mol
Tm [2]: 45.5 °C

GAAACGCGAAAGCGCTTC (((.(((....))).)))
folding enthalpy [1]: -18.7 kcal/mol
Tm [2]: 51.5 °C
